Laboratory results taken from publication PMC2193327 (The Journal of Experimental Medicine, 2001).
No end group written: not given here.

Target: HLA-B*3501 (Homo sapiens, UniProt P01889, A329T/A93T/A95T/C349S/D201E/D98Y/E176V/E187L/E204Q/E69T/I218V/K202T/L119I/Q94N/R155S/R180L/S121R/S35A/S48A/T118I/V127L/V306I/V36M/Y140S/Y91F)
Format: binding
Procedure, shortened: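 Human 721.221 cells expressing HLA-B*3501 were stripped of bound peptides with mild acid (pH 3.2). They were incubated overnight at 4°C with fluorescein-labelled reference peptide LPSC(FL)ADVEF (250 nM fixed) plus competitor peptides (>80% HPLC purity) from 50 to 0.09 μM. After washing, bound labelled peptide was measured by flow cytometry. IC50 (50% inhibition of reference binding) was taken from exponential regression curves.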

Compound | IC50 [nM]
CC(C)C[C@H](NC(=O)CNC(=O)[C@@H](NC(=O)[C@@H](NC(=O)[C@H](C)NC(=O)[C@@H]1CCCN1C(=O)[C@@H](N)CC(C)C)C(C)C)C(C)C)C(=O)N[C@@H](CO)C(=O)N1CCC[C@H]1C(=O)NCC(=O)N[C@@H](CCC(=O)O)C(=O)N[C@@H](CCC(N)=O)C(=O)N[C@@H](CCC(=O)O)C(=O)N[C@@H](Cc1ccc(O)cc1)C(=O)O [LPAVVGLSPGEQEY] | 3100
APAVVGLSPGEQEY [APAVVGLSPGEQEY] | 2800
FPSDSWCYF [FPSDSWCYF, reference compound] | 4100
LAAVVGLSAGEQEY [LAAVVGLSAGEQEY] | 1700
LAAVVGLSPGEQEY [LAAVVGLSPGEQEY] | 2600
LGAVVGLSPGEQEY [LGAVVGLSPGEQEY] | 17400
LMAVVGLSPGEQEY [LMAVVGLSPGEQEY] | 6500
LPAVVGASPGEQEY [LPAVVGASPGEQEY] | 1300
LPAVVGLSAGEQEY [LPAVVGLSAGEQEY] | 1100
LWAVVGLSPGEQEY [LWAVVGLSPGEQEY] | 4700
